Results taken from ChEMBL document CHEMBL1142124, “Antimicrobial prenylated anthracene derivatives from the leaves of Harungana madagascariensis” (2007).
Active and inactive are the calls of the source. The rule behind the calls is not given here.

Experiments:
[1] = tested on: Priestia megaterium; assay: Antibacterial activity against Bacillus megaterium at 1 ug/uL by agar diffusion assay; assay type: functional
How it was run: (§1)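 Filter-disk agar diffusion. 50 µL of test solution is applied to a sterile 9 mm disk, and the disk is air-dried. Disks sit on an agar medium suited to each organism, and the plate is sprayed with a suspension of that organism. Incubation is at 28 °C overnight. The radius of the inhibition zone is read in mm.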

[2] = tested on: Priestia megaterium; assay: Antibacterial activity against Bacillus megaterium at 5 ug/uL by agar diffusion assay; assay type: functional; how it was run: as §1
[3] = tested on: [Chlorella] fusca; assay: Antimicrobial activity against Chlorella fusca at 1 ug/uL by agar diffusion assay; assay type: functional, organism-based; details: Scenedesmus fuscus; how it was run: as §1
[4] = tested on: [Chlorella] fusca; assay: Antimicrobial activity against Chlorella fusca at 5 ug/uL by agar diffusion assay; assay type: functional; details: for Activity: Scenedesmus fuscus; how it was run: as §1
[5] = tested on: Microbotryum violaceum; assay: Antimicrobial activity against Micobotryum violaceum at 1 ug/uL by agar diffusion assay; assay type: functional, organism-based; how it was run: as §1
[6] = tested on: Microbotryum violaceum; assay: Antimicrobial activity against Micobotryum violaceum at 5 ug/uL by agar diffusion assay; assay type: functional; how it was run: as §1

## CC(C)=CCc1c(C)cc(O)c2c(O)c3c(cc12)[C@]1(CC=C(C)C)C[C@H](O)C(C)(C)[C@@H](C3=O)C1=O [HARUNMADAGASCARIN D]
[1]
  Activity: inactive
[2]
  inhibition zone (IZ): 10 mm
[3]
  Activity: inactive
[4]
  Activity: inactive
[5]
  Activity: inactive
[6]
  Activity: inactive

## O=c1c2cc(O)ccc2oc2cccc(O)c12
[1]
  inhibition zone (IZ): 9 mm
[2]
  inhibition zone (IZ): 12 mm
[3]
  Activity: inactive
[4]
  inhibition zone (IZ): 10 mm
[5]
  Activity: inactive
[6]
  inhibition zone (IZ): 12 mm

## CC(C)=CCc1c(C)c(CC=C(C)C)c2c(c1O)C(=O)c1c(O)cc(O)c(CC=C(C)C)c1C2
[1]
  Activity: inactive
[2]
  Activity: inactive
[3]
  Activity: inactive
[4]
  Activity: inactive
[5]
  Activity: inactive
[6]
  Activity: inactive

## COC1c2c(CC=C(C)C)c(C)cc(O)c2C(=O)c2c(O)cc3c(c21)CC(C(C)(C)O)O3 (stereo not given) [KENGANTHRANOL C]
[1]
  inhibition zone (IZ): 6 mm
[2]
  inhibition zone (IZ): 10 mm
[3]
  Activity: inactive
[4]
  Activity: inactive
[5]
  Activity: inactive
[6]
  Activity: inactive

## CC(C)=CCc1c(C)c2c3c(c1O)C(=O)c1c(O)cc4c(c1[C@]31O[C@H](C2)C(C)(C)O1)C=CC(C)(C)O4
[1]
  Activity: inactive
[2]
  Activity: inactive
[3]
  Activity: inactive
[4]
  Activity: inactive
[5]
  Activity: inactive
[6]
  Activity: inactive
